According to ChEMBL document CHEMBL1122226, “6-Aryl-4,5-dihydro-3(2H)-pyridazinones. A new class of compounds with platelet aggregation inhibiting and hypotensive activities” (J Med Chem, 1983):
Values after ≈ are worked out from the molar mass of the structure shown.

Organism: Homo sapiens
Assay: In vitro inhibition of ADP-induced human platelet aggregation
Format: functional
Details: Homo sapiens; read-out: EC50
Outline: (§1)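 Human venous blood citrated with 10% v/v sodium citrate (3.8%); platelet-rich plasma spun at 300g, 10 min, 4 °C, used within 2 h. Compound in Me2SO (1% final) preincubated 10 min at room temperature; aggregation triggered by collagen 0.02 mg/mL final or ADP 0.85 μg/mL final; maximum rate read in Born aggregometer. EC50 from log dose–effect regression with 95% confidence limits.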
With `CC(Cl)C(=O)Nc1ccc(C2=NNC(=O)C(C)C2)cc1` (stereo unspecified) the EC50 was 32.9 µg/mL (≈ 112 µM).
In the case of `CC1CC(=O)NN=C1c1ccc(NC(=O)C(C)(C)CBr)cc1` (stereo unspecified), the EC50 is reported as 0.5 µg/mL (≈ 1.37 µM).
Molecule `O=C1CCC(c2ccc(NC(=O)CCl)cc2)=NN1` has an EC50 of 0.39 µg/mL (≈ 1.47 µM).
`CCCCC[C@H](O)/C=C/[C@@H]1[C@H]2C/C(=C/CCCC(=O)O)O[C@H]2C[C@H]1O` [EPOPROSTENOL] showed an EC50 of 0.0174 µg/mL (≈ 0.0494 µM).
With `CCN(CC)CC(=O)Nc1ccc(C2=NNC(=O)CC2)cc1.Cl` the EC50 was about 10 µg/mL.
With `CN1N=C(c2ccc(N)cc2)CCC1=O` the EC50 was over 46.4 µg/mL.
Work on `CC(C)(CCl)C(=O)Nc1ccc(C2=NNC(=O)CC2)cc1` yielded an EC50 of 11.4 µg/mL (≈ 37 µM).
`CC1CC(=O)NN=C1c1ccc(NC(=O)CCl)cc1` (stereo unspecified) showed an EC50 of 0.15 µg/mL (≈ 0.536 µM).
`CC(=O)Nc1cccc(C2=NNC(=O)CC2)c1` gave an EC50 of over 46.4 µg/mL.

Organism: Homo sapiens
Assay: In vitro inhibition of collagen-induced human platelet aggregation.
Format: functional, organism-based
Details: not given
Outline: as §1
With `CC(=O)Oc1ccccc1C(=O)O` [ASPIRIN] the EC50 was 494 µg/mL (≈ 2740 µM).
Work on `COc1ccc2c(c1)c(CC(=O)O)c(C)n2C(=O)c1ccc(Cl)cc1` [INDOMETHACIN] yielded an EC50 of 200 µg/mL (≈ 559 µM).

Same assay, conditions: Homo sapiens; read-out: EC50
With `CC(Cl)C(=O)Nc1ccc(C2=NNC(=O)C(C)C2)cc1` (stereo unspecified) the EC50 was 33.8 µg/mL (≈ 115 µM).
For `CCCCC[C@H](O)/C=C/[C@@H]1[C@H]2C/C(=C/CCCC(=O)O)O[C@H]2C[C@H]1O` [EPOPROSTENOL], the EC50 was 0.00165 µg/mL (≈ 0.00468 µM).
`CCN(CC)CC(=O)Nc1ccc(C2=NNC(=O)CC2)cc1.Cl` showed an EC50 of about 10 µg/mL.
`CN1N=C(c2ccc(N)cc2)CCC1=O` gave an EC50 of over 46.4 µg/mL.
`CC(C)(CCl)C(=O)Nc1ccc(C2=NNC(=O)CC2)cc1` showed an EC50 of 9.24 µg/mL (≈ 30 µM).
`CC(=O)Nc1cccc(C2=NNC(=O)CC2)c1` showed an EC50 of over 46.4 µg/mL.

Organism: Homo sapiens
Assay: Relative activity (compared to acetylsalicylic acid) for in vitro inhibition of collagen-induced human platelet aggregation
Format: functional
Details: not given
`CC(=O)Oc1ccccc1C(=O)O` [ASPIRIN] showed a Relative activity of 1.
With `COc1ccc2c(c1)c(CC(=O)O)c(C)n2C(=O)c1ccc(Cl)cc1` [INDOMETHACIN] the Relative activity was 2.47.
Molecule `CC(Cl)C(=O)Nc1ccc(C2=NNC(=O)C(C)C2)cc1` (stereo unspecified) has a Relative activity of 15.
With `CC1CC(=O)NN=C1c1ccc(NC(=O)C(C)(C)CBr)cc1` (stereo unspecified) the Relative activity was 1123.
For `O=C1CCC(c2ccc(NC(=O)CCl)cc2)=NN1`, the Relative activity was 1976.
`CCCCC[C@H](O)/C=C/[C@@H]1[C@H]2C/C(=C/CCCC(=O)O)O[C@H]2C[C@H]1O` [EPOPROSTENOL] gave a Relative activity of 299394.
With `CCN(CC)CC(=O)Nc1ccc(C2=NNC(=O)CC2)cc1.Cl` the Relative activity was about 49.
`CN1N=C(c2ccc(N)cc2)CCC1=O` showed a Relative activity of under 11.
In the case of `CC(C)(CCl)C(=O)Nc1ccc(C2=NNC(=O)CC2)cc1`, the Relative activity is reported as 54.
Work on `CC(=O)Nc1cccc(C2=NNC(=O)CC2)c1` yielded a Relative activity of under 11.

System: Rattus norvegicus
Assay: In vitro hypotensive activity in anesthetized rats after intraperitoneal administration.
Format: functional
Details: ip, in the assay text read “In vivo” for “In vitro”
Outline: (§2)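 Male Sprague-Dawley rats, 230-280 g, urethane-anesthetized (ip); carotid arterial pressure recorded continuously by pressure transducer. Compounds given ip at 2 mL/kg. ED20, dose lowering mean carotid pressure by 20%, from log dose–effect regression; dihydralazine as reference.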
Work on `CC(Cl)C(=O)Nc1ccc(C2=NNC(=O)C(C)C2)cc1` (stereo unspecified) yielded an ED20 of over 1 mg/kg.
For `CC1CC(=O)NN=C1c1ccc(NC(=O)C(C)(C)CBr)cc1` (stereo unspecified), the ED20 was 0.34 mg/kg.
In the case of `O=C1CCC(c2ccc(NC(=O)CCl)cc2)=NN1`, the ED20 is reported as 0.37 mg/kg.
Molecule `CCN(CC)CC(=O)Nc1ccc(C2=NNC(=O)CC2)cc1.Cl` has an ED20 of over 1 mg/kg.
With `CN1N=C(c2ccc(N)cc2)CCC1=O` the ED20 was over 1 mg/kg.
In the case of `CC(C)(CCl)C(=O)Nc1ccc(C2=NNC(=O)CC2)cc1`, the ED20 is reported as over 1 mg/kg.
`CC1CC(=O)NN=C1c1ccc(NC(=O)CCl)cc1` (stereo unspecified) gave an ED20 of 0.15 mg/kg.
Molecule `CC(=O)Nc1cccc(C2=NNC(=O)CC2)c1` has an ED20 of over 1 mg/kg.

System: Rattus norvegicus
Assay: Ex vivo inhibition of collagen-induced rat platelet aggregation after peroral administration
Format: functional
Details: po
Outline: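 Male Sprague-Dawley rats, 200-250 g, dosed orally, three rats per dose. Blood drawn by heart puncture under ether 1 h post-dose; platelet-rich plasma prepared by centrifugation; aggregation induced with collagen 0.02 mg/mL final, maximum rate read in Born aggregometer.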
For `CC(=O)Oc1ccccc1C(=O)O` [ASPIRIN], the ED33 was 233 mg/kg.
Work on `CC1CC(=O)NN=C1c1ccc(NC(=O)C(C)(C)CBr)cc1` (stereo unspecified) yielded an ED33 of 3.5 mg/kg.
For `O=C1CCC(c2ccc(NC(=O)CCl)cc2)=NN1`, the ED33 was 15.7 mg/kg.
Molecule `CC1CC(=O)NN=C1c1ccc(NC(=O)CCl)cc1` (stereo unspecified) has an ED33 of 12.2 mg/kg.

System: not listed separately
Assay: In vitro inhibition of collagen induced aggregation of human plateles and the ratio of ED33 to EC50 was reported
Format: functional
Details: not given
Outline: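 Ratio of oral ED33 (male Sprague-Dawley rats, 3 per dose, blood taken 1 h post-dose, collagen-triggered aggregation) to in vitro EC50 (human citrated platelet-rich plasma, 10 min room-temperature preincubation in 1% Me2SO, collagen 0.02 mg/mL final, regression-derived).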
Work on `CC(=O)Oc1ccccc1C(=O)O` [ASPIRIN] yielded a Ratio of 0.47.
`CC1CC(=O)NN=C1c1ccc(NC(=O)C(C)(C)CBr)cc1` (stereo unspecified) gave a Ratio of 8.
`O=C1CCC(c2ccc(NC(=O)CCl)cc2)=NN1` showed a Ratio of 62.8.
For `CC1CC(=O)NN=C1c1ccc(NC(=O)CCl)cc1` (stereo unspecified), the Ratio was 111.

System: Rattus norvegicus
Assay: Activity relative to dihydralazine for in vitro hypotensive activity in anesthetized rats
Format: functional
Details: in the assay text read “in vivo” for “in vitro”
Outline: as §2
Work on `CC(=O)Oc1ccccc1C(=O)O` [ASPIRIN] yielded a Relative activity of 1.
For `CC(Cl)C(=O)Nc1ccc(C2=NNC(=O)C(C)C2)cc1` (stereo unspecified), the Relative activity was under 0.34.
Molecule `CC1CC(=O)NN=C1c1ccc(NC(=O)C(C)(C)CBr)cc1` (stereo unspecified) has a Relative activity of 0.99.
`O=C1CCC(c2ccc(NC(=O)CCl)cc2)=NN1` showed a Relative activity of 0.91.
`CCN(CC)CC(=O)Nc1ccc(C2=NNC(=O)CC2)cc1.Cl` showed a Relative activity of under 0.34.
`CN1N=C(c2ccc(N)cc2)CCC1=O` gave a Relative activity of under 0.34.
For `CC(C)(CCl)C(=O)Nc1ccc(C2=NNC(=O)CC2)cc1`, the Relative activity was under 0.34.
Molecule `CC1CC(=O)NN=C1c1ccc(NC(=O)CCl)cc1` (stereo unspecified) has a Relative activity of 2.25.
`CC(=O)Nc1cccc(C2=NNC(=O)CC2)c1` gave a Relative activity of under 0.34.

Organism: Rattus norvegicus
Assay: Relative activity in rats based on acetylsalicylic acid
Format: functional
Details: not given
`CC1CC(=O)NN=C1c1ccc(NC(=O)C(C)(C)CBr)cc1` (stereo unspecified) gave a Relative activity of 66.6.
Molecule `O=C1CCC(c2ccc(NC(=O)CCl)cc2)=NN1` has a Relative activity of 14.8.
`CC1CC(=O)NN=C1c1ccc(NC(=O)CCl)cc1` (stereo unspecified) gave a Relative activity of 19.1.

System: Rattus norvegicus
Assay: In vivo hypotensive activity in anesthetized rats after intravenous administration.
Details: not given
In the case of `CCCCC[C@H](O)/C=C/[C@@H]1[C@H]2C/C(=C/CCCC(=O)O)O[C@H]2C[C@H]1O` [EPOPROSTENOL], the ED20 is reported as 0.00067 mg/kg.
